# Source: PubChem
# Shown are actives, neighbours in structure and some others; about 3.1% of the full set was active somewhere.
# GPR7 antagonist: GPR7 receptor antagonists, primary screen, cell-based, fluorescence, single concentration; Neuropeptides B/W receptor type 1 (Homo sapiens), P48145; GPR7-expressing cells, fluorescence antagonist assay; inhibition, % at 4.4 µM; 290,000 compounds, 1.1% hits; AID 1861, 2009; in the data active means inhibition above about 16%, passing the limit was not always enough;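 further: cells stimulated with the agonist NPW; 0% = agonist with vehicle and 100% = vehicle without agonist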
# Target sequence (P48145 whole entry, looked up): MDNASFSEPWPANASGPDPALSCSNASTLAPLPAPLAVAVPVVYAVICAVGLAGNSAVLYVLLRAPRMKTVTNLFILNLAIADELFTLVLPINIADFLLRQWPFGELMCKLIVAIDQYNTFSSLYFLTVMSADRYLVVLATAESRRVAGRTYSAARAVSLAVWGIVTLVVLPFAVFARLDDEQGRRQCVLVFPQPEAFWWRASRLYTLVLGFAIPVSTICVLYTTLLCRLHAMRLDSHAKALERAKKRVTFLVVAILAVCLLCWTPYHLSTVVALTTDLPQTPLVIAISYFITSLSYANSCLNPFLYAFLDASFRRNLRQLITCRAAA
# CHO parental Ca: ATP-evoked calcium signal inhibitors, parental CHO, primary screen, counter-screen for OX1R antagonist project, cell-based, fluorescence, Fluo-8 calcium dye | 330,000 compounds, 0.63% hits | inhibition, % at 5.6 µM | parental CHO-K1, ATP-induced calcium, Fluo-8 fluorescence | AID 463079, 2010;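 active means inhibition above that plate's mean sample inhibition plus 3 SD, cut at about 26% in these data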;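 further: 0% = ATP-challenged DMSO wells and 100% = DMSO wells without ATP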
#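 Test system: untransfected parental CHO cell line; also added: ATP stimulus; dosing: 5.6 µM, single dose; signal: calcium-sensitive Fluo-8 fluorescence; measure: percent inhibition of ATP-evoked calcium rise, normalized to controls; benchmarks: low control ATP plus DMSO, high control DMSO only; replication: one well per compound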
# OX1R antag-1: antagonists of human orexin 1 receptor (OX1R) | Orexin/Hypocretin receptor type 1 (Homo sapiens), O43613 | OX1R-expressing cells, FRET antagonist read-out | inhibition, % at 6.6 µM | 330,000 compounds, 1.8% hits | AID 485270, 2010; in the data active means inhibition mostly above about 38%, no sharp cut-off; inactive means mostly below about 40%;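 further: 0% = agonist challenge alone and 100% = reference antagonist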
# OX1R antag-2: OX1R (HCRTR1) antagonists, primary screen, fluorescence, CHO/OX1R cells, Fluo-8 calcium, orexin A; Orexin/Hypocretin receptor type 1 (Homo sapiens), O43613; Fluo-8 calcium fluorescence; inhibition, % at 5 µM; 330,000 compounds, 0.43% hits;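 active means inhibition above its plate's threshold, mean inhibition of all tested compounds on the plate plus 3 SD, cut at about 37% in these data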;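 further: 0% = orexin A challenge wells and 100% = SB-334867-A antagonist wells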
# GalR3 antagonist: GalR3 antagonists in HEK293 cells, primary screen, cell-based, fluorescence readout; Galanin receptor type 3 (Homo sapiens), O60755; HEK293 GalR3-CNG cAMP membrane potential fluorescence; galR3 body fused to GalR1 C-terminus; inhibition, % at 3 µM; 360,000 compounds, 0.44% hits;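 active means inhibition above the screen-wide average plus 3 SD, cut at about 13% in these data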;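 further: forskolin and galanin both at EC90 stimulate the cells; cAMP rise reported by CNG channel membrane potential dye signal; 0% = forskolin plus galanin with DMSO and 100% = forskolin alone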
# Target sequence (O60755 1-299 limits assumed): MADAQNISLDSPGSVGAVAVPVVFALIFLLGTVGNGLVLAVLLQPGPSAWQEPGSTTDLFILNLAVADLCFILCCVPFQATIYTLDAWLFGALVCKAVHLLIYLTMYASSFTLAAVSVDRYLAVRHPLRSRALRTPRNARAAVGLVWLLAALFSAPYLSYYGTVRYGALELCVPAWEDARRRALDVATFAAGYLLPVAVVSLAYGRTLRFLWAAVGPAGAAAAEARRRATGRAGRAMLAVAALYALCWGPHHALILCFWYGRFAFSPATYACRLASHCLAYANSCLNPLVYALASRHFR
# GPR7 antag cf: GPR7 receptor antagonists, confirmation, cell-based, fluorescence, single concentration; shares compounds with GPR7 antagonist; GPR7-expressing cells, calcium fluorescence antagonist mode; inhibition, % at 4.4 µM; 2,400 compounds, 52% hits; AID 1952, 2009; in the data active means inhibition above about 24%;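 further: stimulated with the GPR7 agonist NPW; 0% = agonist plus vehicle and 100% = vehicle alone without agonist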
# MCHR1 antagonist: MCHR1 antagonists in cells, counter-screen for GPR7 antagonist project, cell-based, fluorescence, human; MCHR1-expressing cells, fluorescence antagonist assay; shares compounds with GPR7 antagonist; AID 2148, 2009; 2,400 compounds, 62% hits; inhibition, % at 4.4 µM; in the data active means inhibition above about 22%;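 further: 0% = vehicle with agonist and 100% = vehicle without agonist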
# Numbers without * were called inactive; . = no result given; ! = not active in a repeat.
SMILES,GPR7 antagonist,CHO parental Ca,OX1R antag-1,OX1R antag-2,GalR3 antagonist,GPR7 antag cf,MCHR1 antagonist
CC1CCCCC1NC(=O)COC(=O)c1ccc([N+](=O)[O-])o1 (configuration not stated),.,.,.,.,-2,.,.
Cc1ccc(-c2nc3ccsc3c(=O)[nH]2)cc1,-5,-13,14,-15,-8,.,.
COc1ccccc1C(=O)N(CCC1CCCN1C)c1nc2ccccc2s1 (configuration not stated),24*,-20,-1,-32,-1,26*,9
O=C(N[C@@H](Cc1cccnc1)C(=O)N1CCC[C@H]1C(=O)NCCc1ccccc1Cl)C1CCCC1,.,.,.,.,0,.,.
CC1CCCC(C)N1C(=O)c1ccc(S(=O)(=O)NCc2ccco2)cc1 (configuration not stated),31*,19,26,-31,-9,4,23*
CN1CCN(CC(=O)Nc2c(C(=O)C3CC3)oc3ccccc23)CC1,21*,-3,12,-29,1,1,10
CSc1nnc2c3cc(F)ccc3n(C)c2n1,-3,2,19,-19,-2,.,.
CC1CN(C(=O)c2cccc(S(=O)(=O)N3CCN(c4ccc(F)cc4)CC3)c2)CC(C)O1 (configuration not stated),-19,-6,6,-30,-2,.,.
OCCN(CCO)c1ccc2ccccc2c1,7,-6,21,-4,-4,.,.
CC(NC(=O)c1ccc(F)cc1F)C1CC2CCC1C2 (configuration not stated),-1,-11,-12,-13,-9,.,.
CN(CC(=O)Nc1ccc(F)c(F)c1F)C(=O)CCc1nc2sc3c(c2c(=O)[nH]1)CCCC3,.,-14,16,-20,3,.,.
c1ccc(Nc2ncnc3sccc23)cc1,-7,6,13,-7,-8,.,.
CC(C(=O)Nc1ccc2c(c1)OCCO2)c1ccc([N+](=O)[O-])cc1 (configuration not stated),47*,31*,3,25,5,70*,51*
COc1ccc(-c2csc(NC(=O)CSCc3c(C)noc3C)n2)cc1OC,-13,-18,14,-38,1,.,.
Cc1ccc(OCc2cc(C(=O)NC3CCCCC3)no2)cn1,1,14,24,-16,-7,.,.
CCN(CC)C(=O)c1ccc(/C=C/c2c[nH]c3ccccc23)[n+](C)c1,2,2,47,-1,-2,.,.
CN(C)CCCN(C(=O)/C=C/c1cccs1)c1nc2ccc(F)cc2s1,29*,4,2,-21,-9,45*,28*
COC(=O)c1ccc(COc2cccc3c2CCN(Cc2cccc(C)c2)C3=O)o1,22*,-35,29,-24,-7,43*,70*
O=C(CN1C(=O)c2ccccc2C1=O)Nc1ccccc1F,21*,-12,10,-25,-1,-10,38*
CC(C)COCC(CN(Cc1ccccc1)c1ccccc1)N1CCCC1 (configuration not stated),46*,-23,10,-27,-6,48*,31*
CSc1ccc(Cn2c(C)c(C(=O)NCc3cccc(C(F)(F)F)c3)sc2=O)cc1,.,.,.,.,0,.,.
CC1(c2ccc(OC(F)F)cc2)NC(=O)N(CC(=O)Nc2cccc(F)c2)C1=O (configuration not stated),94*,53*,11,67*,-1,93*,92*
O=[N+]([O-])c1cccc(NC(=S)Nc2nc(-c3ccccc3Cl)cs2)c1,27*,64*,31,31,-3,42*,55*
CCCCOCC1CN(CCCC)S(=O)(=O)c2c(cccc2N2CCCC2)O1 (configuration not stated),.,.,.,.,-5,.,.
N#Cc1nc(COc2ccc(F)cc2)oc1N1CCN(Cc2ccccc2)CC1,35*,-16,50,0,-3,33*,52*
SMILES,GPR7 antagonist,CHO parental Ca,OX1R antag-1,OX1R antag-2,GalR3 antagonist,GPR7 antag cf,MCHR1 antagonist
CCOC(=O)CCc1c(C)c2ccc(OCC)c(C)c2oc1=O,32*,1,9,-17,-6,42*,30*
O=[N+]([O-])c1ccc(C2=NN(CCO)C(=Nc3ccc(OC(F)(F)F)cc3)SC2)cc1,28*,2,24,-2,-7,54*,37*
CSC1SCC2C(=O)N(C)C(C(C)C)C(=O)OCC(NC(=O)c3cnc4ccccc4n3)C(=O)NC(C)C(=O)N(C)C1C(=O)N(C)C(C(C)C)C(=O)OCC(NC(=O)c1cnc3ccccc3n1)C(=O)NC(C)C(=O)N2C (configuration not stated),.,.,.,.,-6,.,.
COCC(=O)Nc1ccc2c(c1)[C@H]1C[C@@H](CC(=O)NCC3CC3)O[C@H](CO)[C@H]1O2,.,.,.,.,-5,.,.
CCOC(=O)CSCC(=O)N1N=C(c2cccs2)CC1c1ccc(F)cc1 (configuration not stated),5,-10,13,-25,-6,.,.
COc1ccc(C(CCNC(C)c2ccccc2)c2ccc(F)cc2)cc1 (configuration not stated),40*,-1,7,1,-10,47*,56*
CC1CN(C(=O)CCC(=O)NCc2ccc(Cl)cc2)c2ccccc2S1 (configuration not stated),0,8,7,-4,1,.,.
Cc1ccc(NC(=S)NC(=O)Cc2ccccc2)c(O)c1,29*,.,.,.,-8,42*,29*
O=C(CN1CCOCC1)Nc1c(C(=O)C2CC2)oc2ccccc12,-6,-13,6,-41,-2,.,.
COc1ccc(OC)c(N(CC(=O)N2CCC(C)CC2)S(=O)(=O)c2ccccc2)c1,26*,-15,31,-21,-10,21,18
CCS(=O)(=O)c1ncc(Cl)c(C(=O)Nc2ccc(S(=O)(=O)N3CCC(C)CC3)cc2)n1,58*,41*,47*,24,-10,89*,95*
COC(=O)c1ccc(NC(=O)c2nc(S(=O)(=O)Cc3cccc(C)c3)ncc2Cl)cc1,32*,28,21,45,-4,72*,86*
COc1cccc(C2CC(c3ccc(Cl)cc3Cl)n3nc(N)nc3N2)c1 (configuration not stated),27*,-17,6,-14,-1,11,1
CN1C(=O)C(/C(N)=N/NC(=O)c2ccccc2)C2CC1(C)Oc1ccccc12 (configuration not stated),99*,-3,12,-4,-1,9,-3
O=C(CCC1CC(=O)Nc2ccccc21)NCc1ccc(F)cc1 (configuration not stated),33*,-9,-1,8,-6,12,23*
OC(C#CCCN1CCCCC1)(c1ccccc1)c1ccccc1,22*,-16,5,-16,-5,-8,6
